Reference: ChEMBL document CHEMBL5661979, “Pharmacological inhibition of BMK1 suppresses tumor growth through promyelocytic leukemia protein” (Cancer Cell, 2010)
pIC50: −log10 of the molar value.

Columns and labels:
[1] = biological target: Cyclin-dependent kinase 13 (Homo sapiens, UniProt Q14004); experiment: Inhibition of CHED in human HeLa cells lysate pre incubated for 15 mins followed by ADP acyl phosphate probe addition and measured after 10 mins by LC-MS/MS analysis; format: subcellular
Outline: (§1)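 KiNativ profiling in HeLa lysate (5 mg/mL total protein). Lysate incubated 15 min with inhibitor at 50, 10, 2, 0.8 or 0 μM. ATP or ADP acylphosphate probe then added (5 μM final) and reacted 10 min. Reaction stopped with urea and analysed by targeted MS, using up to four fragment ions per kinase peptide-probe conjugate. % inhibition taken against untreated lysate. Run in duplicate.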

[2] = biological target: T1, Dual specificity mitogen-activated protein kinase kinase 6 (Homo sapiens) (UniProt P52564); experiment: Inhibition of MAP2K6 in human HeLa cells lysate at 2 uM pre incubated for 15 mins followed by ATP acyl phosphate probe addition and measured after 10 mins by LC-MS/MS analysis relative to control; format: subcellular; conditions: time 25.0 min
T1 sequence (whole entry): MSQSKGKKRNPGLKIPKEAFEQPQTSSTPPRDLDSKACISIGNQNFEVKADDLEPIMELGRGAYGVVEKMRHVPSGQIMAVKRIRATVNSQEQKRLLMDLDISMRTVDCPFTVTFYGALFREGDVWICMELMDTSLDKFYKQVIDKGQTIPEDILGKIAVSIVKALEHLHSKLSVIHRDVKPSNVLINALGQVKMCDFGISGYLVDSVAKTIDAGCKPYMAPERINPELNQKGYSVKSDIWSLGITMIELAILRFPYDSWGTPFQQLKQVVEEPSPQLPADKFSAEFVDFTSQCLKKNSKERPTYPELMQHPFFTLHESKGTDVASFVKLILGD

[3] = biological target: Calcium/calmodulin-dependent protein kinase type 1D (Homo sapiens, UniProt Q8IU85); experiment: Inhibition of CAMK1d in human HeLa cells lysate pre incubated for 15 mins followed by ADP acyl phosphate probe addition and measured after 10 mins by LC-MS/MS analysis; format: subcellular
Outline: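 KiNativ-type profiling in HeLa lysate (5 mg/mL total protein). Lysate preincubated 15 min with inhibitor at 50, 10, 2, 0.8 or 0 μM, then ATP or ADP acylphosphate probe added (5 μM final) for 10 min. Reaction stopped with urea and analysed by targeted MS, using up to four fragment ions per kinase peptide-probe conjugate. % inhibition calculated against untreated lysate. Duplicate reactions.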

[4] = biological target: Serine/threonine-protein kinase 24 (Homo sapiens, UniProt Q9Y6E0); experiment: Inhibition of MST3 in human HeLa cells lysate at 2 uM pre incubated for 15 mins followed by ADP acyl phosphate probe addition and measured after 10 mins by LC-MS/MS analysis relative to control; format: subcellular; conditions: time 25.0 min
[5] = Inhibition of KHS1/2 in human HeLa cells lysate at 2 uM pre incubated for 15 mins followed by ATP acyl phosphate probe addition and measured after 10 mins by LC-MS/MS analysis relative to control; conditions: 25 min, condition cancer
[6] = biological target: T2, Phosphatidylinositol 5-phosphate 4-kinase type-2 alpha (Homo sapiens, UniProt P48426); experiment: Inhibition of PIP5K2A LIP1 labeling site in human HeLa cells lysate pre incubated for 15 mins followed by ATP acyl phosphate probe addition and measured after 10 mins by LC-MS/MS analysis; format: subcellular
T2 sequence (P48426 whole entry): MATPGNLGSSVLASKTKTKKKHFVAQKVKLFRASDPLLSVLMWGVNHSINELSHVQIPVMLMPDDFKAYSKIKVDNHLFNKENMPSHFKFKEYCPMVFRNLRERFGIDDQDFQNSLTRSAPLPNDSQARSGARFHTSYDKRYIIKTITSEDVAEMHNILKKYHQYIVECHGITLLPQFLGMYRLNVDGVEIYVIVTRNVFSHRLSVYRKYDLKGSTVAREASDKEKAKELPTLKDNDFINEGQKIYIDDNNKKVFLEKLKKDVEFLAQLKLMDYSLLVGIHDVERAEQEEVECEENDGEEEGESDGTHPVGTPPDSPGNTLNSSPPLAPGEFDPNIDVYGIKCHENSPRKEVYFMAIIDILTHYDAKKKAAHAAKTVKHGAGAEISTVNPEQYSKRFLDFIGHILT

[7] = Inhibition of MAP3K5/MAP3K6/MAP3K15 in human HeLa cells lysate at 2 uM pre incubated for 15 mins followed by ATP acyl phosphate probe addition and measured after 10 mins by LC-MS/MS analysis relative to control; conditions: 25 min, condition cancer
[8] = biological target: Cyclin-dependent kinase 2 (Homo sapiens, UniProt P24941); experiment: Inhibition of CDK2 in human HeLa cells lysate at 2 uM pre incubated for 15 mins followed by ATP acyl phosphate probe addition and measured after 10 mins by LC-MS/MS analysis relative to control; format: subcellular; conditions: time 25.0 min; outline: as §1
[9] = biological target: Serine/threonine-protein kinase WNK1 (Homo sapiens, UniProt Q9H4A3); experiment: Inhibition of Wnk1 in human HeLa cells lysate at 10 uM pre incubated for 15 mins followed by ATP acyl phosphate probe addition and measured after 10 mins by LC-MS/MS analysis relative to control; format: subcellular; conditions: time 25.0 min
[10] = biological target: Acylglycerol kinase, mitochondrial (Homo sapiens, UniProt Q53H12); experiment: Inhibition of AGK in human HeLa cells lysate pre incubated for 15 mins followed by ATP acyl phosphate probe addition and measured after 10 mins by LC-MS/MS analysis; format: subcellular
Outline: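 HeLa cell lysates (5 mg/mL total protein) were preincubated with inhibitor at 0, 0.8, 2, 10 or 50 μM for 15 min. ATP or ADP acylphosphate probe was then added (5 μM final) for 10 min, and reactions were stopped with urea. Up to four fragment ions per kinase probe-peptide were quantified by targeted MS. % inhibition was taken relative to untreated lysate. Run in duplicate.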

[11] = biological target: Tyrosine-protein kinase Fyn (Homo sapiens, UniProt P06241); experiment: Inhibition of FYN in human HeLa cells lysate at 10 uM pre incubated for 15 mins followed by ADP acyl phosphate probe addition and measured after 10 mins by LC-MS/MS analysis relative to control; format: subcellular; conditions: time 25.0 min
[12] = Inhibition of MAP3K2/MAP3K3 in human HeLa cells lysate at 50 uM pre incubated for 15 mins followed by ADP acyl phosphate probe addition and measured after 10 mins by LC-MS/MS analysis relative to control; conditions: 25 min, condition cancer
[13] = biological target: Eukaryotic translation initiation factor 2-alpha kinase 3 (Homo sapiens, UniProt Q9NZJ5); experiment: Inhibition of PEK in human HeLa cells lysate pre incubated for 15 mins followed by ATP acyl phosphate probe addition and measured after 10 mins by LC-MS/MS analysis; format: subcellular

Sequence of Serine/threonine-protein kinase WNK1 (Q9H4A3 whole entry, looked up): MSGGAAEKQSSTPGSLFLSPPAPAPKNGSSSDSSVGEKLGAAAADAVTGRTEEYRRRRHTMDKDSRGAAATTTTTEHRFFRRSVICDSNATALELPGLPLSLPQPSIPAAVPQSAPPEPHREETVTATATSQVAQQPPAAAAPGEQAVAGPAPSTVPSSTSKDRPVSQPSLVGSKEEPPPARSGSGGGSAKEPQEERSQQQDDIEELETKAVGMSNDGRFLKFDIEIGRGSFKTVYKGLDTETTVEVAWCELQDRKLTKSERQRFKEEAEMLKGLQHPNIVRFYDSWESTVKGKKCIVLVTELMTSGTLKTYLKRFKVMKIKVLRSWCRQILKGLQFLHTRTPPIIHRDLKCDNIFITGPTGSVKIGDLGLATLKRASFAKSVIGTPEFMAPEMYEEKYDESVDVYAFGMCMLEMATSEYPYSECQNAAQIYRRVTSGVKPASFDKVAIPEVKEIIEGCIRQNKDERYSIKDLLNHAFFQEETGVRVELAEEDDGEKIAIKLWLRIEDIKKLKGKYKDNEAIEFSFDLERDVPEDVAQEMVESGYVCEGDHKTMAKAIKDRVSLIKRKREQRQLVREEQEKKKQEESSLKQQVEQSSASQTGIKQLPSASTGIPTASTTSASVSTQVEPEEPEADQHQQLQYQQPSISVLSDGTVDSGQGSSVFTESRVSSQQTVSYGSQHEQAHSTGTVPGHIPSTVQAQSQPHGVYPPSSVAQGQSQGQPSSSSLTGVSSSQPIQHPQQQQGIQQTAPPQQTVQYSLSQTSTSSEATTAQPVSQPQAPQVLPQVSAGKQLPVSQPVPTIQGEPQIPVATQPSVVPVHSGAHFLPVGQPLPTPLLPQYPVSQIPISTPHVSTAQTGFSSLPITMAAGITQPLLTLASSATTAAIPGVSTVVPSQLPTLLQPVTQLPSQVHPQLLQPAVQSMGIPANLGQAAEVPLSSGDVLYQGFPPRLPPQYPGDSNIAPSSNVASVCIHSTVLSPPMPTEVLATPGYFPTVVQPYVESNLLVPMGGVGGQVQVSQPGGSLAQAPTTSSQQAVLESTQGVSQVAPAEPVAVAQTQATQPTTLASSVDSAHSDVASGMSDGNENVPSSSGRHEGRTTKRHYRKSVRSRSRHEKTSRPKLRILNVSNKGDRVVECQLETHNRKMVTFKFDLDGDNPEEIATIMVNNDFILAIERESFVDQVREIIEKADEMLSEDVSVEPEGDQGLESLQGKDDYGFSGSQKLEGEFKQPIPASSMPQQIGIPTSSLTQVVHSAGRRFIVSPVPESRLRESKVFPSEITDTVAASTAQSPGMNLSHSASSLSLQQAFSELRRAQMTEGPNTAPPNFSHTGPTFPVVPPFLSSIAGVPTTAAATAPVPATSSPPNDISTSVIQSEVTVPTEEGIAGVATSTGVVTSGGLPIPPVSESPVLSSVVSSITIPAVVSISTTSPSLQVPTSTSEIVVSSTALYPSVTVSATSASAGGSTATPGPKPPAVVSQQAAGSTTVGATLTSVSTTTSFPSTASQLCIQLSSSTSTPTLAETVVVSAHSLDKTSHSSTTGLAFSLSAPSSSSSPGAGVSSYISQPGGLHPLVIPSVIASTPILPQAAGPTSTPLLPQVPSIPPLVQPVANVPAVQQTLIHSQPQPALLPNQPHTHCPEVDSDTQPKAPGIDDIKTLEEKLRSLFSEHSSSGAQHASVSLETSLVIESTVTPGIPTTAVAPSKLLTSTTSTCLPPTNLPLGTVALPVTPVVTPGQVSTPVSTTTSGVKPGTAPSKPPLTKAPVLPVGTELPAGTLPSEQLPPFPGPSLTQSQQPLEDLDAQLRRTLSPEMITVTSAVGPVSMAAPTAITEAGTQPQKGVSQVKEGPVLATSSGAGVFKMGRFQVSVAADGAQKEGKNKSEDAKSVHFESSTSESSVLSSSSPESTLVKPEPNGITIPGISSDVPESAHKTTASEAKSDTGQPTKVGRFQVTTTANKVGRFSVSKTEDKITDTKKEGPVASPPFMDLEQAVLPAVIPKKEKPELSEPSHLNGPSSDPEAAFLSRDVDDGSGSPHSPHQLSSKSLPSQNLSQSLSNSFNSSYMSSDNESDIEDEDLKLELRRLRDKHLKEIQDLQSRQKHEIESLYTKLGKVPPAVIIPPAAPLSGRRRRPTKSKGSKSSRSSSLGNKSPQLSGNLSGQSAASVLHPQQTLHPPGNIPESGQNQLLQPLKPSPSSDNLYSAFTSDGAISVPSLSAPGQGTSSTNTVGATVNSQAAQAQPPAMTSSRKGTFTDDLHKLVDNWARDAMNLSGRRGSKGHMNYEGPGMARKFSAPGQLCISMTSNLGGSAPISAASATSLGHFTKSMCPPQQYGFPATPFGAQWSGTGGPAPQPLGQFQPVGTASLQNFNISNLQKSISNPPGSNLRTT
Sequence of Calcium/calmodulin-dependent protein kinase type 1D (Q8IU85 whole entry, the tested form may be a part): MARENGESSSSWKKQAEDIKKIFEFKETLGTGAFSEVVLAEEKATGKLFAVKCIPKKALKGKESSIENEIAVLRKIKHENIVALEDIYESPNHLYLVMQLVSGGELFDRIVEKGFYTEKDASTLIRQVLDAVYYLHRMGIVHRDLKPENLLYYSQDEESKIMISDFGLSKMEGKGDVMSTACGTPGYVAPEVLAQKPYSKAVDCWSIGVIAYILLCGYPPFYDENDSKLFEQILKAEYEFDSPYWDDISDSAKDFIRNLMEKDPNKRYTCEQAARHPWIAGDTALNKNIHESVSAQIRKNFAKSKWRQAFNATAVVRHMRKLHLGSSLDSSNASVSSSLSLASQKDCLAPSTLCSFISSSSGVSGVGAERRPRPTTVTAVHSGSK
Sequence of Cyclin-dependent kinase 13 (Q14004 whole entry, the tested form may be a part): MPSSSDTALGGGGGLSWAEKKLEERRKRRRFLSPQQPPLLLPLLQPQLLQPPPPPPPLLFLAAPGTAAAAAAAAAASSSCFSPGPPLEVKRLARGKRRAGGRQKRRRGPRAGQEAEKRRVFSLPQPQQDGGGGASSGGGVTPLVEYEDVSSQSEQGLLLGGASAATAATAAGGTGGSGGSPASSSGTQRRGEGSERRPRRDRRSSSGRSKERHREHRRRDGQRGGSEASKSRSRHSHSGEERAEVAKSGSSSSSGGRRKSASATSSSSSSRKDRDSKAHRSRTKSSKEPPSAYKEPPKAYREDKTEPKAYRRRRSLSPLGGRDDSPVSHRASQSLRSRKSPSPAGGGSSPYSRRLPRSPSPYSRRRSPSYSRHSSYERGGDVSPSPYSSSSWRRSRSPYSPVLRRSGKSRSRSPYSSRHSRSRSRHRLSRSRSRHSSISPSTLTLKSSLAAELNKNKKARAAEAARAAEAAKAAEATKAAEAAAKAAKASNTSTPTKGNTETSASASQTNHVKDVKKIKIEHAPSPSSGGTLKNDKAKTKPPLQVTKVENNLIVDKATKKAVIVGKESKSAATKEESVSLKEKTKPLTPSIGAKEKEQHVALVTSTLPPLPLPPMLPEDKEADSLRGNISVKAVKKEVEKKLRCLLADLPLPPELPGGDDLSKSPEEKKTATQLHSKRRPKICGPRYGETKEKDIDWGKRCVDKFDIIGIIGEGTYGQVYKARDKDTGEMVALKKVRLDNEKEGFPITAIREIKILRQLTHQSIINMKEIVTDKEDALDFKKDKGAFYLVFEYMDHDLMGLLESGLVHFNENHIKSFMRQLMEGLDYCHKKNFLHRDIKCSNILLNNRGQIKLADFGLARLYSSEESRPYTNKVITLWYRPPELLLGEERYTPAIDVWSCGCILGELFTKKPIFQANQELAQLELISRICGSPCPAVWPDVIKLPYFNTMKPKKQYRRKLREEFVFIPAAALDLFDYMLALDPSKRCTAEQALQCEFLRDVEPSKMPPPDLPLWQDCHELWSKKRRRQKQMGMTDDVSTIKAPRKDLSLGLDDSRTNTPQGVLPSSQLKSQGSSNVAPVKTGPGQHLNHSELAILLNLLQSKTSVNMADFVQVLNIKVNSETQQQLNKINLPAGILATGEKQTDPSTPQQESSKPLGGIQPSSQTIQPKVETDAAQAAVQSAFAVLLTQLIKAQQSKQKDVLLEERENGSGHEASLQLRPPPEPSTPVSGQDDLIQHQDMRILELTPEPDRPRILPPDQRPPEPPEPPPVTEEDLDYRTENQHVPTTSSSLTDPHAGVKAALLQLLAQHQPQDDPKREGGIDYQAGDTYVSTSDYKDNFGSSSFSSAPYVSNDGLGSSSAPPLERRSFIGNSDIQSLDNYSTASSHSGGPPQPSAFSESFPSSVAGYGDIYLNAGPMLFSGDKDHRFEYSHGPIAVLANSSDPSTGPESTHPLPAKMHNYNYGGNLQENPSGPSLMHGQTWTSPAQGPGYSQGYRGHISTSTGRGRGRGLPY
Sequence of Serine/threonine-protein kinase 24 (Q9Y6E0 whole entry, looked up): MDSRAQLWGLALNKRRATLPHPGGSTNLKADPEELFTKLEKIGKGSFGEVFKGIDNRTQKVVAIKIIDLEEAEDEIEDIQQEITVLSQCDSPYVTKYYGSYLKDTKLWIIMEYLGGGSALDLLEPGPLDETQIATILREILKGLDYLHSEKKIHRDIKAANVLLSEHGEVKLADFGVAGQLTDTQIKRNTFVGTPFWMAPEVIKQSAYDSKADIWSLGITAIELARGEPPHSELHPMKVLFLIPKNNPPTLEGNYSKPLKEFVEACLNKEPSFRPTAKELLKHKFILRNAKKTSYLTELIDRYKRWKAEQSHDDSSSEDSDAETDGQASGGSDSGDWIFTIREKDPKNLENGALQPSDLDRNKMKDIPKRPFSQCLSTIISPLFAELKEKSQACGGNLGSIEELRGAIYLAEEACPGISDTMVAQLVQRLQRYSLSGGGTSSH

CCOc1cc(N2CCC(O)CC2)ccc1Nc1ncc2c(n1)N(C)c1ccccc1C(=O)N2C
pIC50 [1]: < 4.30
inhibition [2]: -4%
pIC50 [3]: < 4.30
inhibition [4]: 3.2%
inhibition at 2 µM [5]: -8.6%
pIC50 [6]: < 4.30
inhibition at 2 µM [7]: 2%
inhibition [8]: 2%
inhibition [9]: 6.9%
pIC50 [10]: < 4.30
inhibition [11]: 11.9%
inhibition at 50 µM [12]: -14.5%
pIC50 [13]: < 4.30
